# Compound activity deposited in PubChem by several laboratories.
# Rows were chosen to be rich in hits. Some 4% of all compounds tested hit in one or more screens of this group.
# MDM2 E3 inh: inhibitors of human Mdm2 E3 ubiquitin ligase; Q00987; cell-based MDM2 ubiquitination luciferase reporter, 2 h; 0 = plate control, 100 = twice control, blank-subtracted; signal enhancement, % at 5 µM; 210,000 compounds, 0.11% hits; AID 1230;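 active = signal enhancement of 30% or more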;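 also: luminescence tracks abundance of the self-degrading MDM2-luciferase fusion protein; higher signal means inhibition of MDM2 E3 ligase activity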
# Target sequence (Q00987 whole entry, looked up, the tested form may be a part): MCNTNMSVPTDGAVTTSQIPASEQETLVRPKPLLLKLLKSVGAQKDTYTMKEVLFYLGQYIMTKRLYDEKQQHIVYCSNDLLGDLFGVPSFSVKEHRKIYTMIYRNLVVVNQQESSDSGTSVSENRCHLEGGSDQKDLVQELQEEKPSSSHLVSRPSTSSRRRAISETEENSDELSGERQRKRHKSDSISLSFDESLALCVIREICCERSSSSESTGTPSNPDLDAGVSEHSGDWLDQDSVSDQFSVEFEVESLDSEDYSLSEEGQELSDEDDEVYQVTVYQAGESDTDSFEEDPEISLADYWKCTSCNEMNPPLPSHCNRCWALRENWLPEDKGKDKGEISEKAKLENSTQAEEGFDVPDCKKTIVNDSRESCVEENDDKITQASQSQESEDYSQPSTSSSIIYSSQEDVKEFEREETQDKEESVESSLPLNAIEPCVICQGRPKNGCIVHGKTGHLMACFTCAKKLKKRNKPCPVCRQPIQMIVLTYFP
#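 Test system: stable mammalian line carrying autodegrading MDM2–luciferase fusion reporter; quantity: 2000 cells in each well; times: 4 h cell settling then 2 h compound exposure, 37 °C; detection: luminescence with SteadyLite reagent, 15 min at room temperature; evaluation: percent signal gain over controls, blank-subtracted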
# RAM network inh: yeast RAM network inhibition. inhibition, % at 50 µM. S. cerevisiae dse1pr::URA3 reporter, 5-FOA growth OD615, 2 d; analog-sensitive cbk1-as2 kinase mutant strain. AID 868. 190,000 compounds, 1.8% hits;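 active = inhibition above a set limit, 3 SD over mean compound inhibition, cut at about 8.4% in these data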;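 also: 0% = DMSO-only wells with no growth and 100% = 10 µM 1-NA-PP1 full growth; inhibition rescues growth on 5-FOA so higher OD means more RAM inhibition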
# INS promoter inh: TRM-6 insulin promoter activity inhibition; TRM-6 cells, insulin promoter-eGFP reporter, imaging; reporter expression induced with tamoxifen; inhibition, % at 2 µM; 130,000 compounds, 0.9% hits; AID 1273;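 active = inhibition above the mean plus 3 SD, with well images judged a real hit on visual review, cut at about 60% in these data, passing the limit was not always enough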
# Measles CPE: protection of cells from measles virus; 140,000 compounds, 1.5% hits; AID 841; Measles virus-infected cells, CPE protection, absorbance; protection (pct of control), % at 4 µM; in the data active = protection mostly above about 24%, no sharp cut-off; inactive = mostly below about 26%
# BB579 growth dn: reduces growth of yeast BB579 in restrictive medium | 140,000 compounds, 0.51% hits | S. cerevisiae BB579 growth, OD615, 48 h | inhibition, % at 10 µM | AID 804;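 active = inhibition above a set limit, 3 SD over the mean compound inhibition, cut at about 44% in these data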
#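 Test system: DeaD yeast strain BB579 / Buffer or medium: restrictive glucose-based CSMM-D medium / Doses: single 10 µM dose / Schedule: 4 h cell preincubation, 48 h compound exposure, 30 °C humidified / Technique: culture absorbance at 615 nm / Controls: amphotericin B positive control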
# Yeast life ext: extends the lifespan of yeast; S. cerevisiae growth with nicotinamide, OD615; deaD strain in restrictive glucose medium; inhibition of the nicotinamide effect, % at 10 µM; 130,000 compounds, 0.68% hits; AID 775;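 active = inhibition above a set limit, placed 3 SD over the median of all compounds, cut at about 26% in these data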;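 also: 0% = nicotinamide-treated wells and 100% = cells grown without nicotinamide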
#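 Test system: DeaD-strain S. cerevisiae / Buffer or medium: restrictive glucose medium / Also added: nicotinamide 1.5 mM / Doses: one concentration, 10 µM, DMSO 0.25% / Schedule: 48 h at 30 °C / Signal: OD615 measurement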
# * = called active by the depositor; . = no result shown.
SMILES,MDM2 E3 inh,RAM network inh,INS promoter inh,Measles CPE,BB579 growth dn,Yeast life ext
CS(=O)(=O)N1CCN(C(=O)c2ccccc2F)CC1,-27.8,0.8,27.8,26.4,49.7*,-6.7
COc1cccc(N2CCN(c3ncnc4c3[nH]c3ccc(F)cc34)CC2C)c1 (stereo not drawn),-14.6,4.8,50.0,5.8,-8.4,-2.7
COc1ccc(NC(=O)C(NC(=O)c2ccc(=O)[nH]c2)c2ccc(C)cc2)cc1 (stereo not drawn),-4.5,1.7,-44.4,32.8*,-37.7,34.6
Cn1cnnc1SCC(=O)NNC(=O)c1ccc(Cl)cc1,10.2,0.3,44.8,5.8,-16.2,-0.8
O=C(O)c1cc(-c2ccc(/C=N/Nc3ccc(Cl)cc3)o2)ccc1Cl,4.8,4.2,.,1.8,94.9*,-19.0
COC(=O)c1ccc(C(=O)OC)c(NC(=O)CSCc2ccccc2Br)c1,-1.8,10.9*,33.3,13.5,-14.4,-7.6
CCCSc1cc(NCCOC(=O)CCC)c([N+](=O)[O-])c2nonc12,-5.0,5.2,6.7,10.7,2.3,28.3*
O=C(Nc1ccccc1)C1=C[C@@H](c2ccccc2)C[C@@H](OCc2ccc(CO)cc2)O1,.,9.9*,.,.,.,.
O=C(CSc1nnc(COc2ccccc2Cl)o1)NC(=O)NCc1ccco1,-1.5,.,.,.,.,.
CC(C)Oc1ccc(C2c3c(oc4ccccc4c3=O)C(=O)N2CCCN2CCOCC2)cc1 (stereo not drawn),-16.5,-0.9,31.2,6.3,-94.5,-5.2
CCc1nn(C)c(-c2n[nH]c(=S)n2N)c1Cl,-5.7,1.0,.,43.8*,-9.0,-19.9
CC(C)CCN1CCN(Cc2cccc(C(F)(F)F)c2)CC1CCO (stereo not drawn),-8.0,-1.2,.,.,.,.
Cc1cc2nc(CSc3ccccc3)cc(=O)n2[nH]1,-0.2,0.1,.,.,.,.
COc1cccc(CN2CCN(Cc3nc(C(C)C)cs3)CC2CCO)c1 (stereo not drawn),-8.5,1.4,.,.,.,.
CCCN(C(=O)CCl)C1=CCCCC1,-12.1,0.2,.,.,.,.
CC(Nc1ccc(Br)cn1)c1cc(Cl)ccc1O (stereo not drawn),-14.4,0.8,28.6,5.5,60.5*,3.3
COc1cccc(OCCNc2cc(Cl)ccc2[N+](=O)[O-])c1,-3.5,6.2,78.3*,8.0,-8.9,-4.2
CCOc1ccccc1OCCOc1ccccc1OC(C)C,-4.3,18.3*,-41.7,7.6,12.1,-7.9
CC(=O)C1=C(C)NC(SCC(=O)c2ccccc2)=C(C#N)C1CC(C)C (stereo not drawn),3.4,4.6,.,6.2,-36.7,-15.3
COC(=O)c1ccc(-c2nc3ccccc3[nH]2)cc1,-35.2,3.4,64.3*,5.9,-58.2,-3.7
Cc1ccc(P(=Nc2ccccc2)(N2CCOCC2)N2CCOCC2)o1,-12.6,0.9,.,14.9,-12.8,-8.7
CC(/C=C/c1ccc(N(C)C)cc1)=N\N=C(/N)SC1CC(=O)N(c2ccc(C(=O)O)cc2)C1=O (stereo not drawn),-16.6,9.8*,.,5.5,-14.3,3.0
CCOc1cc(C)c(S(=O)(=O)Nc2ccc3cn[nH]c3c2)cc1C,-25.0,2.6,.,48.7,-53.5,-18.7
CN(C)S(=O)(=O)c1cccc(NC(=S)NN=C(Cc2ccccc2)Cc2ccccc2)c1,-5.5,10.4*,10.3,5.6,-8.4,-3.4
O=c1[nH]c(CSc2nc(-c3ccc(F)cc3)cs2)nc2ccccc12,0.9,2.0,27.0,9.6,-0.2,-1.9
SMILES,MDM2 E3 inh,RAM network inh,INS promoter inh,Measles CPE,BB579 growth dn,Yeast life ext
CS(=O)(=O)N1CCC(C(=O)c2cccc(Cl)c2)CC1,-19.5,2.3,.,12.4,-51.6,-2.1
COc1ccc(CCN2C(=NC(=O)C(C)C)SC3CS(=O)(=O)CC32)cc1OC (stereo not drawn),-11.0,.,.,.,.,.
CCc1sc(N(C(=O)Cc2ccccc2)c2cccc(F)c2)nc1-c1ccc(C)cc1,-9.1,8.9*,12.0,4.6,-28.7,-9.0
CCOC(CNC(=O)Cn1nc(C)c2ccccc21)OCC,-4.6,0.6,.,.,.,.
CCOC(=O)c1nc(C)nc(Sc2n[nH]c(-c3cc(C(F)(F)F)cc(C(F)(F)F)c3)n2)c1C,-9.3,.,.,.,.,.
CCCCCn1c(=O)c(C(=O)OCC)c(O)c2ccccc21,-0.6,9.0*,.,7.4,9.8,21.7
c1ccc(-c2nc3ccccc3[nH]2)nc1,-25.5,0.4,44.4,11.1,-19.0,-3.7
C/C(=N/OCO/N=C(/C)c1ccc(F)cc1)c1ccc(F)cc1,-7.3,7.6,.,28.8*,-11.3,-0.5
CC(C)OC(=O)c1ccc(Cn2nnc3ccccc3c2=O)cc1,-7.5,0.5,58.6,38.7*,-35.0,-6.3
COC(=O)c1ccc(C(=O)OC)c(NC(=O)COC(=O)c2ccc(OC)c(OC)c2OC)c1,-12.1,10.6*,.,15.3,-22.0,10.7
O=C(N/C(=C\c1ccc([N+](=O)[O-])cc1)C(=O)N1CCCCC1)c1ccccc1Br,-6.2,0.4,-8.3,6.0,-31.9,0.0
O=C(Nc1nc(-c2ccccc2)ns1)c1cccs1,-6.5,2.8,.,33.2*,-35.9,-14.7
Cc1ccccc1Cn1ccc(=NCc2ccccc2)cc1,-6.5,0.9,-40.0,3.5,-16.9,7.4
COc1ccc(-n2c(-c3ccc(Br)cc3)c[n+]3c2SC(C)C3)cc1 (stereo not drawn),-20.7,-0.5,-33.3,.,.,.
CCN(CC)C(=O)c1sc(NC(=O)C(Sc2ccccc2)c2ccccc2)c(C(=O)OC(C)C)c1C (stereo not drawn),-8.8,9.6*,-3.6,14.4,-51.1,-8.9
Cn1nc(-c2ccc(C(=O)Nc3cccc(Cl)c3)cc2)c2ccccc2c1=O,-10.0,0.3,40.0,37.9*,-27.2,-5.3
COc1cccc(C2CC(c3ccc(NS(C)(=O)=O)cc3)=NN2C(=O)c2ccccc2)c1OC (stereo not drawn),8.5,1.5,0.0,.,.,.
COc1ccccc1-c1nnc(SC(C)C(=O)O)n1-c1ccccc1 (stereo not drawn),-5.5,1.8,.,.,.,.
C=CCNC(=O)c1onc(CSc2cc(C)ccc2C)c1C(=O)O,-13.7,0.6,46.0,34.5*,-62.0,-0.6
CCOC(=O)N1CCN(S(=O)(=O)c2ccc(F)c(C(=O)Nc3cccc(C)c3C)c2)CC1,-17.6,5.2,.,2.0,-52.2,45.2*
Cc1nn(-c2ccccc2)c(Cl)c1/C=C1\SC(=S)N(CCCCCC(=O)O)C1=O,-12.4,.,.,.,.,.
CC(=O)n1cc([C@H]2C=C(C(=O)NCc3ccccc3)O[C@@H](OCCCCO)C2)c2ccccc21,.,8.8*,.,.,.,.
O=C(c1cccc(NS(=O)(=O)c2ccc(F)c(F)c2)c1)N1CCN(Cc2ccccc2)CC1,-10.7,1.8,-48.1,29.5,-45.9,12.2
COc1cccc(OCCn2cc(C(=O)c3ccco3)c3ccccc32)c1,-3.7,10.2*,-180.0,5.2,-26.4,-12.3
